The values below come from ChEMBL document CHEMBL1221298, “InCl3 mediated one-pot multicomponent synthesis, anti-microbial, antioxidant and anticancer evaluation of 3-pyranyl indole derivatives” (Bioorg Med Chem Lett, 2010).

By IC50 is commonly meant the concentration that gives 50% inhibition. By GI50 is commonly meant the concentration giving 50% growth inhibition. Usually TGI stands for the concentration at which net growth stops. A low value points to more potent growth arrest.

Holding throughout (assay type): functional
For assay [1], the system named is Klebsiella pneumoniae. Briefly: microbe, parasite or virus in culture. Conditions: ATCC 11298, 24 h, read-out: IZ.
Assay [2] can be described thus: Antioxidant activity assessed as ABTS radical scavenging activity. The method in brief:
(§1)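 Test samples at 50, 100, 200 and 400 ug/ml were each mixed with 1 ml of freshly prepared ABTS radical cation solution, adjusted to absorbance 0.7–0.9 at 734 nm. Mixtures reacted 2 h in the dark, then absorbance was read at 734 nm against a blank. Scavenging % was taken as the absorbance decrease relative to ABTS solution without test sample.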

Assay [3] relates to Staphylococcus aureus. Briefly: microbe, parasite or virus in culture. The following applies: ATCC 9144, 24 h.
For assay [4], the system named is Staphylococcus aureus. Briefly: microbe, parasite or virus in culture. Conditions: ATCC 9144, 24 h, read-out: IZ.
In assay [5] the test system is Bacillus cereus. In words: microbe, parasite or virus in culture. Conditions: ATCC 11778, 24 h.
The nature of assay [6]: Antioxidant activity assessed as ABTS radical scavenging activity at 100 ug/ml. The method in brief: as §1
The nature of assay [7]: Antioxidant activity assessed as ABTS radical scavenging activity at 50 ug/ml. In a few lines: as §1
A short description of assay [8]: Antioxidant activity assessed as ABTS radical scavenging activity at 400 ug/ml. The method in brief:
as §1

The test system of assay [9] is Escherichia coli. Briefly: microbe, parasite or virus in culture. The following applies: ATCC 25922, 24 h, read-out: IZ.
Assay [10] relates to Escherichia coli. In words: microbe, parasite or virus in culture. The following applies: ATCC 25922, 24 h.
Assay [11] relates to Radical scavenging activity. Briefly: Antioxidant activity assessed as DPPH radical scavenging activity at 400 ug/ml. In a few lines: (§2)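 Each test sample was mixed with 1 ml DPPH in methanol, incubated at 37 °C for 30 min, and read spectrophotometrically at 517 nm with a blank reading. Scavenging % was expressed as the absorbance decrease at 517 nm relative to DPPH solution without test sample.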
(Loss of DPPH colour is used to gauge radical scavenging.)

Assay [12] has as its system Klebsiella pneumoniae. In words: microbe, parasite or virus in culture. The following applies: ATCC 11298, 24 h.
The nature of assay [13]: Antioxidant activity assessed as ABTS radical scavenging activity at 200 ug/ml. In a few lines:
as §1

The test system of assay [14] is Radical scavenging activity. Briefly: Antioxidant activity assessed as DPPH radical scavenging activity at 50 ug/ml. In a few lines:
as §2

For assay [15], the system named is Radical scavenging activity. Briefly: Antioxidant activity assessed as DPPH radical scavenging activity. In a few lines: as §2
Assay [16] relates to Radical scavenging activity. In words: Antioxidant activity assessed as DPPH radical scavenging activity at 200 ug/ml. The method in brief:
as §2

For assay [17], the system named is Radical scavenging activity. Briefly: Antioxidant activity assessed as DPPH radical scavenging activity at 100 ug/ml. The method in brief: as §2
Assay [18] concerns Bacillus cereus. In words: Antimicrobial activity against Bacillus cereus ATCC 11778 at 100 ug/ml after 24 hrs by paper disk diffusion method. The following applies: ATCC 11778, 24 h, read-out: IZ. (In general: Agar diffusion results depend on both activity and mobility in agar.)
The test system of a further assay is MCF7. In words: Cytotoxicity against human MCF7 cells after 24 hrs by MTT assay. Conditions: MCF7, 24 h. The method in brief: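 Exponentially growing cells plated at 10⁴ cells/well and allowed to attach, then exposed to test compounds or doxorubicin (dissolved in 0.1% DMSO, diluted in medium; range 1–100) for 24 h; controls received medium with 0.1% DMSO. MTT (1 mg/ml) added for 4 h at 37 °C, formazan dissolved in DMSO, absorbance read at 540 nm; % cytotoxicity calculated from blank-corrected absorbances versus control.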
(Tetrazolium assays rely on reduction of a dye to a coloured formazan, in cell work by metabolically active cells.)

In brackets after ≈: the same amount, converted by molar mass. Activity calls are given as the source filed them. The calls are words filed in the database; no cut-off is given here.

As for `COc1ccc(C2C(C#N)=C(N)OC(c3c[nH]c4ccccc34)=C2C#N)cc1` (centres undefined), the zone of inhibition at 100 µg/mL in the assay on Klebsiella pneumoniae [1] turned out to be 19 mm; with Staphylococcus aureus [4] it was 21 mm; in the assay on Escherichia coli [9], 18 mm; in the assay with Bacillus cereus [18] it was 16 mm. The figures for the IC50 in assay [2] and in [15] were 858.69 µg/mL (≈ 2330 µM) and under 50 µg/mL, respectively. The MIC in the assay with Staphylococcus aureus [3] is 15.4 µg/mL (≈ 41.8 µM); against Bacillus cereus [5] it was 24.5 µg/mL (≈ 66.5 µM); against Escherichia coli [10], 23.4 µg/mL (≈ 63.5 µM); against Klebsiella pneumoniae [12], 19.6 µg/mL (≈ 53.2 µM). Further, the Activity came to 20% in assay [6] (at 100 µg/mL); 12.4% in assay [7] (at 50 µg/mL); 28.7% in assay [8] (at 400 µg/mL); 60.2% in assay [11] (at 400 µg/mL); 26.4% in assay [13] (at 200 µg/mL); 53.6% in assay [14] (at 50 µg/mL). In addition, the Activity was determined as 59.9% in [16] (at 200 µg/mL) and 56.9% in assay [17] (at 100 µg/mL).
Take `N#CC1=C(N)OC(c2c[nH]c3ccccc23)=C(C#N)C1c1cccc2ccccc12` (centres undefined): the zone of inhibition at 100 µg/mL in the assay on Klebsiella pneumoniae [1] was determined as 15 mm; in the assay on Staphylococcus aureus [4], 15 mm; in the assay with Escherichia coli [9], 16 mm; in the assay with Bacillus cereus [18], 16 mm. Further, the IC50 in assay [2] is over 1000 µg/mL; in assay [15], 1599.62 µg/mL (≈ 4120 µM). Further, the MIC was 28.6 µg/mL (≈ 73.6 µM) against Staphylococcus aureus [3], 26.2 µg/mL (≈ 67.5 µM) against Bacillus cereus [5], 28 µg/mL (≈ 72.1 µM) against Escherichia coli [10] and 33.2 µg/mL (≈ 85.5 µM) against Klebsiella pneumoniae [12]. The Activity in assay [6] (at 100 µg/mL) is 6.8%; in [7] (at 50 µg/mL), 4.7%; in assay [8] (at 400 µg/mL), 10.4%; in assay [11] (at 400 µg/mL), 26.4%; in [13] (at 200 µg/mL), 7.7%; in assay [14] (at 50 µg/mL) it was 18.8%. In addition, the Activity in assay [16] (at 200 µg/mL) stood at 22.8%; in assay [17] (at 100 µg/mL) it was 21.8%. The molecule further registered a GI50 in the assay with MCF7 of 18.2 µM. Also, the LC50 (concentration killing 50% of cells) in the assay on MCF7 was 80.2 µM. For the same molecule, the TGI in the assay with MCF7 was found to be 33.9 µM.
Turning to `N#CC1=C(N)OC(c2c[nH]c3ccccc23)=C(C#N)C1c1ccc2ccccc2c1` (centres undefined), the zone of inhibition at 100 µg/mL with Klebsiella pneumoniae [1] stood at 15 mm; with Staphylococcus aureus [4] it was 14 mm; in the assay on Escherichia coli [9], 16 mm; with Bacillus cereus [18] it was 15 mm. Further, the result in assay [2], in assay [6], in assay [7], in assay [8], in assay [11] and in assay [13] was inactive. Also, the outcome in assay [14], in assay [15], in [16] and in assay [17] was inactive. Besides, the MIC against Staphylococcus aureus [3] was found to be 32.4 µg/mL (≈ 83.4 µM); in the assay on Bacillus cereus [5], 23.3 µg/mL (≈ 60 µM); against Escherichia coli [10], 29.4 µg/mL (≈ 75.7 µM); against Klebsiella pneumoniae [12], 30.5 µg/mL (≈ 78.5 µM). The molecule further registered a GI50 in the assay with MCF7 of 15.5 µM. For the same molecule, the LC50 (concentration killing 50% of cells) in the assay with MCF7 was found to be 91.5 µM. The molecule also had a TGI in the assay on MCF7 of 46.6 µM.
`Cc1ccc(C2C(C#N)=C(N)OC(c3c[nH]c4ccccc34)=C2C#N)cc1` (centres undefined): the zone of inhibition at 100 µg/mL in the assay on Klebsiella pneumoniae [1] was found to be 17 mm; in the assay with Staphylococcus aureus [4], 20 mm; with Escherichia coli [9] it was 15 mm; with Bacillus cereus [18] it was 14 mm. The values for the IC50 in assay [2] and in [15] were over 1000 µg/mL and 1590.74 µg/mL (≈ 4510 µM), respectively. Besides, the MIC was 22.3 µg/mL (≈ 63.3 µM) in the assay with Staphylococcus aureus [3], 25.8 µg/mL (≈ 73.2 µM) in the assay on Bacillus cereus [5], 36.3 µg/mL (≈ 103 µM) with Escherichia coli [10] and 25.1 µg/mL (≈ 71.2 µM) in the assay with Klebsiella pneumoniae [12]. In addition, the Activity worked out at 5.5% in assay [6] (at 100 µg/mL); 5.2% in assay [7] (at 50 µg/mL); 8.5% in assay [8] (at 400 µg/mL); 30.4% in assay [11] (at 400 µg/mL); 6.2% in assay [13] (at 200 µg/mL); 24.8% in assay [14] (at 50 µg/mL). For the same molecule, the Activity worked out at 28.9% in [16] (at 200 µg/mL) and 25.8% in assay [17] (at 100 µg/mL).
On to `COc1ccc(C2C(C#N)=C(N)OC(c3c[nH]c4ccccc34)=C2C#N)cc1OC` (centres undefined), for which the zone of inhibition at 100 µg/mL with Klebsiella pneumoniae [1] was found to be 17 mm; with Staphylococcus aureus [4], 15 mm; in the assay with Escherichia coli [9], 17 mm; with Bacillus cereus [18], 16 mm. Besides, the values for the IC50 in assay [2] and in assay [15] were 867.28 µg/mL (≈ 2180 µM) and under 50 µg/mL, respectively. Also, the MIC amounted to 31.8 µg/mL (≈ 79.8 µM) against Staphylococcus aureus [3], 25.4 µg/mL (≈ 63.8 µM) against Bacillus cereus [5], 26.7 µg/mL (≈ 67 µM) with Escherichia coli [10] and 21.2 µg/mL (≈ 53.2 µM) in the assay with Klebsiella pneumoniae [12]. Also, the Activity is 19.1% in assay [6] (at 100 µg/mL); 14.5% in assay [7] (at 50 µg/mL); 28.1% in assay [8] (at 400 µg/mL); 62.9% in assay [11] (at 400 µg/mL); 26.1% in [13] (at 200 µg/mL); 55.8% in assay [14] (at 50 µg/mL). Besides, the Activity in assay [16] (at 200 µg/mL) is 59.1%; in [17] (at 100 µg/mL) it was 57.9%. Further, it took 20.6 µM to inhibit growth in the assay with MCF7 by half (GI50). Also, the LC50 (concentration killing 50% of cells) with MCF7 was 72.1 µM. For the same molecule, the TGI with MCF7 is 37.4 µM.
